Test results taken from ChEMBL document CHEMBL1153527, “Discovery of a novel series of quinolone and naphthyridine derivatives as potential topoisomerase I inhibitors by scaffold modification” (J Med Chem, 2009).
Activity calls are given as the source filed them. No cut-off for these calls is given here.

Experiments:
HT-29 [1] = test: Cell cycle distribution in human HT-29 cells assessed as accumulation at S phase at 0.1 uM after 12 hrs by flow cytometry; type: functional, cell-based
Summary of the method: (§1)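 HT-29 cells were exposed to vehicle or compound for 6, 12, 24 or 48 h. Attached and floating cells were collected by trypsin-EDTA, fixed in 70% ethanol, and treated with 0.1% Triton X-100 for 30 min. They were stained with 50 μg/mL PI plus 50 μg/mL RNase A for 30 min in the dark at room temperature. 10000 cells were read by FL2 at 488 nm excitation. S-phase and sub-G1 (apoptotic) fractions are expressed as % of total cells.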

THP-1 = test: Cytotoxicity against human THP1 cells expressing p53 mutant after 48 hrs by SRB assay; type: functional, cell-based; conditions: THP-1, 48 h
HepG2 = test: Cytotoxicity against human HepG2 cells expressing wild type p53 after 48 hrs by SRB assay; type: functional, cell-based; conditions: HepG2, 48 h
Summary of the method: (§2)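 Cell lines came from CCRC, Taiwan. Cells were seeded at about 5 × 10^3 per well and left overnight. They were then given serum-free medium containing 0-10 μM compound (0.08-10 μM serial dilutions) for 48 h at 37 °C. Cells were fixed with TCA (10% final), stained with SRB (0.4% final), and the dye was dissolved in 10 mM Tris with A515 read. IC50 was taken from a fitted log concentration-response curve.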

HT-29 [2] = test: Cell cycle distribution in human HT-29 cells assessed as accumulation at S phase at 0.1 uM after 6 hrs by flow cytometry; type: functional, cell-based; summary of the method: as §1
[3] = Cytotoxicity against estrogen receptor-negative human […] cells expressing p53 mutant after 48 hrs by SRB assay; type: functional, cell-based; summary of the method: as §2
K562 = test: Cytotoxicity against p53-deficient human K562 cells after 48 hrs by SRB assay; type: functional, cell-based; conditions: K562, 48 h
HeLa = test: Cytotoxicity against p53-deficient human HeLa cells after 48 hrs by SRB assay; type: functional, cell-based; summary of the method: as §2
HT-29 [4] = test: Induction of apoptosis in human HT-29 cells assessed as increase in accumulation at sub-G1 phase at 0.1 uM after 48 hrs by flow cytometry; type: functional; summary of the method: as §1
HT-29 [5] = test: Cell cycle distribution in human HT-29 cells assessed as accumulation at S phase at 0.1 uM after 24 hrs by flow cytometry; type: functional, cell-based; summary of the method: as §1
MCF7 = test: Cytotoxicity against estrogen receptor-positive human MCF7 cells expressing wild type p53 after 48 hrs by SRB assay; type: functional, cell-based; conditions: MCF7, 48 h; summary of the method: as §2
HT-29 [6] = test: Cell cycle distribution in human HT-29 cells assessed as accumulation at sub-G1 phase at 0.1 uM after 48 hrs by flow cytometry; type: functional, cell-based; summary of the method: as §1
HT-29 [7] = test: Cytotoxicity against human HT-29 cells expressing p53 mutant after 48 hrs by SRB assay; type: functional, cell-based; conditions: HT-29, 48 h; summary of the method: as §2
[8] = target: T1, DNA topoisomerase 1 (Homo sapiens) (UniProt P11387); test: Induction of human topoisomerase 1-mediated chromosomal DNA strand breaks in HT-29 cells at 10 uM after 1 hr by comet assay; type: cell-based
T1 sequence (whole entry): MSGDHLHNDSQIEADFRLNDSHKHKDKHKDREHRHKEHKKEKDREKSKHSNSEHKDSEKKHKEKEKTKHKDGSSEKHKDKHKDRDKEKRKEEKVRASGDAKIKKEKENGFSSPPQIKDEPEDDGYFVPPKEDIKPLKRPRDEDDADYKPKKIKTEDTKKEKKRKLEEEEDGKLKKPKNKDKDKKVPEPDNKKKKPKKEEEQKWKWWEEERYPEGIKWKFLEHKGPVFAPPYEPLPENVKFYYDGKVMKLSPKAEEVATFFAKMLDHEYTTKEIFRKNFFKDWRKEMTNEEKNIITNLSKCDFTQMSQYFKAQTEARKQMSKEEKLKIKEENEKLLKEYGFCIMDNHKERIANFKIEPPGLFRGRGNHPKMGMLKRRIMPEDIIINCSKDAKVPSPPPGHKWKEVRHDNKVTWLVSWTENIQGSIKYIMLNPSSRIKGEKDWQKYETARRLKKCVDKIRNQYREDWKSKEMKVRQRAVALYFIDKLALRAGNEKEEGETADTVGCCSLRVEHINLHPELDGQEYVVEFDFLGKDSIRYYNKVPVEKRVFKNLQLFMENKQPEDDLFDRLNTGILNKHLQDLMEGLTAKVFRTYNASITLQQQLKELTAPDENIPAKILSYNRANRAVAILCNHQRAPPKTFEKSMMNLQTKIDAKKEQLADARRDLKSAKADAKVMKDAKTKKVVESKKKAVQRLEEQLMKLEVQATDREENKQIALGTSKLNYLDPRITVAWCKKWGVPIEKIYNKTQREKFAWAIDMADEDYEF
Summary of the method: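 HT-29 cells were seeded at 1 × 10^4 per well and attached overnight, then treated for 1 h. Untreated cells served as negative control. Cells in low-melting agarose on precoated slides were lysed at pH 10.5 for 30 min at 4 °C and unwound in 300 mM NaOH/1 mM EDTA (pH >13) for 30 min at 4 °C. Electrophoresis ran 10 min at 16 V, with SYBR Gold staining. Read-out was mean % tail DNA from ≥50 nuclei, duplicates in three independent experiments.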

AGS = test: Cytotoxicity against human AGS cells expressing wild type p53 after 48 hrs by SRB assay; type: functional, cell-based; summary of the method: as §2
HT-29 [9] = test: Cell cycle distribution in human HT-29 cells assessed as accumulation at S phase at 0.1 uM after 48 hrs by flow cytometry; type: functional, cell-based; summary of the method: as §1
U-937 = test: Cytotoxicity against human U937 cells expressing p53 mutant after 48 hrs by SRB assay; type: functional, cell-based; conditions: U-937, 48 h
A549 = test: Cytotoxicity against human A549 cells expressing wild type p53 after 48 hrs by SRB assay; type: functional, cell-based; conditions: A549, 48 h; summary of the method: as §2
[10] = Cytotoxicity against p53-deficient human Hep3B cells after 48 hrs by SRB assay; type: functional, cell-based, Hep 3B2; summary of the method: as §2
PC-3 = test: Cytotoxicity against p53-deficient human PC3 cells after 48 hrs by SRB assay; type: functional, cell-based; conditions: PC-3, 48 h; summary of the method: as §2
A2780 = test: Cytotoxicity against human A2780 cells after 48 hrs by MTT assay; type: functional, cell-based; conditions: A2780, 48 h
[11] = target: T1, DNA topoisomerase 1 (Homo sapiens); test: Inhibition of DNA topoisomerase 1-mediated supercoiled Escherichia coli pBR322 DNA relaxation upto 25 uM after 30 mins
Bel-7402 = test: Cytotoxicity against human Bel7402 cells after 48 hrs by MTT assay; type: functional, cell-based; conditions: Bel-7402, 48 h
[12] = Solubility in assay condition at 50 uM; type: physicochemical
KB = test: Cytotoxicity against human KB cells after 48 hrs by MTT assay; type: functional, cell-based
HT-29 [13] = test: Antitumor activity against human HT-29 cells xenografted in athymic BALB/c nude mouse at 5 mg/kg, ip for 2 days measured after 30 days relative to placebo control; type: functional; conditions: route intraperitoneal
Summary of the method: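 Female athymic BALB/c nude mice (35-40 days old, 18-22 g). HT-29 tumours first grown from 1 × 10^7 cells injected s.c. in the axillary fossa, then excised and transplanted. Treatment started at 100-300 mm3. Groups of n=6 were dosed i.p. daily in 400 μL: saline for 10 days, 5 mg/kg for 2 days, or 75/150 mg/kg for 10 days. Caliper volume was V=1/2·a·b². Values are relative to start volume, compared with placebo by Student's t test, and mice were killed on day 30.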

SMILES | IC50 (THP-1) [µM] | GI50 (HepG2) [µM] | IC50 (HepG2) [µM] | GI50 [3] [µM] | IC50 [3] [µM] | IC50 (K562) [µM] | GI50 (HeLa) [µM] | IC50 (HeLa) [µM] | GI50 (MCF7) [µM] | IC50 (MCF7) [µM] | GI50 (HT-29 [7]) [µM] | IC50 (HT-29 [7]) [µM] | GI50 (AGS) [µM] | IC50 (AGS) [µM] | IC50 (U-937) [µM] | GI50 (A549) [µM] | IC50 (A549) [µM] | GI50 [10] [µM] | IC50 [10] [µM] | GI50 (PC-3) [µM] | further results
CC[C@@]1(O)C(=O)OCc2c1cc1n(c2=O)Cc2cc3ccccc3nc2-1 [CAMPTOTHECIN] | 0.6 | 0.1 | 0.2 | 0.08 | 1.7 | 1.4 | 0.04 | 0.2 | 0.01 | 1.1 | 0.03 | 0.4 | 0.01 | 0.02 | 0.3 | 0.01 | 0.04 | 0.01 | 0.06 | 0.7 | Activity (HT-29 [1]): Active; Activity (HT-29 [2]): Active; Activity (HT-29 [4]): 44.8%; Activity (HT-29 [5]): Active; Activity (HT-29 [6]): Active; Activity [8]: 84%; Activity (HT-29 [9]): Active; IC50 (PC-3): 1.4 µM
C[C@H]1COc2c(N3CCN(C)CC3)c(F)cc3c(=O)c(-c4nc5ccc([N+](=O)[O-])cc5s4)cn1c23 | > 10 | 7.6 | > 10 | > 10 | > 10 | > 10 | > 10 | > 10 | > 10 | > 10 | 5 | 10 | 7 | 8.8 | > 10 | 3.9 | > 10 | > 10 | > 10 | 1.8 | IC50 (A2780): 1.2 µM; inhibition [11]: inactive; IC50 (Bel-7402): 2 µM; IC50 (PC-3): 9.9 µM; solubility [12]: Insoluble; IC50 (KB): 0.6 µM
CC[C@@]1(O)C(=O)OCc2c1cc1n(c2=O)Cc2cc3c(CN(C)C)c(O)ccc3nc2-1 [TOPOTECAN] | 1.5 | 1.2 | 1.6 | 0.9 | 2 | 1.7 | 0.08 | 1.6 | 0.8 | 2 | 0.08 | 0.4 | 0.1 | 0.3 | 1.1 | 0.9 | 1.9 | 0.4 | 1.4 | 1.3 | Activity (HT-29 [1]): Active; Activity (HT-29 [13]): 76%; Activity (HT-29 [2]): Active; Activity (HT-29 [4]): 40.5%; Activity (HT-29 [5]): Active; Activity (HT-29 [6]): Active; Activity (HT-29 [9]): Active; IC50 (PC-3): 2 µM
CCn1cc(-c2nc3ccc(Cl)cc3[nH]2)c(=O)c2cc(F)c(N3CCNCC3)cc21 | 2.8 | 1.8 | 3.7 | 0.9 | 2.3 | 2.7 | 1.2 | 4.2 | 4.2 | 4.5 | 1.8 | 4.7 | 4.5 | 1 | 4.2 | 1 | 0.5 | 0.9 | 2.3 | 3.3 | IC50 (A2780): 4.9 µM; IC50 (Bel-7402): 2.8 µM; IC50 (PC-3): 4.8 µM; IC50 (KB): 1.6 µM
CCn1cc(-c2nc3ccc(N)cc3[nH]2)c(=O)c2cc(F)c(N3CCNCC3)cc21 | 10 | > 10 | > 10 | > 10 | > 10 | > 10 | > 10 | > 10 | > 10 | > 10 | > 10 | > 10 | 7.8 | 10 | > 10 | > 10 | > 10 | > 10 | > 10 | > 10 | IC50 (A2780): 51.5 µM; IC50 (Bel-7402): 92.1 µM; IC50 (PC-3): > 10 µM; IC50 (KB): 35.4 µM
